# Calls of active or inactive are those of the source. The rule behind the calls is not given here.
# What was measured:
# KG-1a [1] = experiment: Cytotoxicity against human KG-1a cells assessed as cell death incubated for 72 hrs by flow cytometry based Annexin V/7-AAD assay; format: functional
# In short: (§1)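 Cell suspensions from confluent flasks (10^5 cells per well) exposed 72 h at 37°C, humidified 5% CO2, to compound over experimentally set concentration ranges, with drug-free controls. Cells harvested by centrifugation, Annexin V/7-AAD flow cytometry. Triplicate experiments; LC50 by non-linear regression of sigmoidal dose-response curves, mean ± SEM.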
# HT-29 [2] = experiment: Cytotoxicity against human HT-29 cells assessed as cell death incubated for 72 hrs by flow cytometry based Annexin V/7-AAD assay; format: functional; settings: read-out: LC50 (the source's name); in short: as §1
# LNCaP = experiment: Cytotoxicity against human LNCaP cells assessed as cell death incubated for 72 hrs by flow cytometry based Annexin V/7-AAD assay; format: functional; settings: read-out: LC50 (the source's name); in short: as §1
# BXPC-3 = experiment: Cytotoxicity against human BXPC-3 cells assessed as cell death incubated for 72 hrs by MTS assay; format: functional; settings: read-out: LC50 (the source's name)
# In short: (§2)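 Contracted MTS viability test (BxPC-3, MIA PaCa-2, HT-29, SW620), cells plated the day before dosing. 72 h exposure to 9 serial 3.16-fold dilutions, highest 198 μM, then MTS for 4 h at 37°C and absorbance read. Run in duplicate; LC50 (concentration giving 50% cell death) taken from curve fit as mean.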
# MIA PaCa-2 = experiment: Cytotoxicity against human MIA PaCa-2 cells assessed as cell death incubated for 72 hrs by MTS assay; format: functional; settings: read-out: LC50 (the source's name); in short: as §2
# KG-1a [3] = experiment: Cytotoxicity against human KG-1a cells assessed as reduction in leukemic stem cells fraction >= 0.25 uM measured after 48 hrs by FACS assay; format: functional, cell-based; settings: dose microM >=0.25, time 48.0 hrs
# [4] = Prodrug activation assessed as carboxypeptidase Y-mediated metabolite A release measured upto 120 mins by NMR analysis; format: ADME; settings: saccharomyces cerevisiae, 2 h
# In short: (§3)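 ProTide (3.5 mg) in acetone-d6 with Trizma buffer pH 7.6. Control 31P NMR taken, then carboxypeptidase Y (0.1 mg in Trizma) added. 31P NMR spectra (202 MHz, 25°C) collected with 64 scans every 7 min. Parent and metabolite A/C fractions followed by peak integration over time.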
# [5] = Prodrug activation assessed as carboxypeptidase Y-mediated metabolite C release measured upto 120 mins by NMR analysis; format: ADME; settings: saccharomyces cerevisiae, 2 h; in short: as §3
# MDA-MB-231 = experiment: Cytotoxicity against human MDA-MB-231 cells incubated for 72 hrs by flow cytometry using Annexin V/7-AAD assay; format: functional; settings: read-out: LC50 (the source's name); in short: as §1
# HCT-116 = experiment: Cytotoxicity against human HCT-116 cells assessed as cell death incubated for 72 hrs by flow cytometry based Annexin V/7-AAD assay; format: functional; settings: read-out: LC50 (the source's name); in short: as §1
# SW-620 [6] = experiment: Cytotoxicity against human SW-620 cells assessed as cell death incubated for 72 hrs by MTS assay; format: functional; settings: read-out: LC50 (the source's name); in short: as §2
# [7] = Stability in human plasma assessed as half life; format: ADME, cell-free; settings: time <=24 hrs
# [8] = Metabolic stability in cryopreserved human hepatocytes assessed as half life at 1 uM for 60 mins by HPLC-MS/MS analysis; format: ADME, cell-based, Hepatocyte; settings: for t1/2: hepatocytes, 1 h, 1 µM
# In short: (§4)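 Pooled cryopreserved human hepatocytes thawed, washed and resuspended in Krebs-Henseleit buffer pH 7.3. Compound at 1 μM final, incubated 0 and 60 min at 37°C/5% CO2. Quenched with acetonitrile, centrifuged; supernatant analysed by HPLC-MS/MS.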
# [9] = Metabolic stability in cryopreserved human hepatocytes assessed as parent compound remaining at 1 uM for 60 mins by HPLC-MS/MS analysis; format: ADME, cell-based, Hepatocyte; in short: as §4
# KG-1a [10] = experiment: Potency index, ratio of FUDR LC50 to test compound LC50 for human KG-1a cells incubated for 72 hrs by flow cytometry using Annexin V/7-AAD assay; format: functional
# In short: (§5)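 Annexin V/7-AAD flow cytometry after 72 h exposure at 37°C, 5% CO2, drug-free controls included, triplicate. LC50 by non-linear regression. Index is reference nucleoside LC50 (5-FU for HT-29, FUDR for KG1a) divided by test compound LC50.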
# KG-1a [11] = experiment: Cytotoxicity against human KG-1a cells assessed as reduction in leukemic stem cells fraction at >= 0.07 uM after 48 hrs by FACS assay; format: functional, cell-based; settings: dose microM >=0.07, time 48.0 hrs
# In short: (§6)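 KG1a AML cells were kept in RPMI with 20% foetal calf serum and penicillin/streptomycin, then exposed to a wide concentration range of each nucleoside or ProTide. Cells were stained with anti-CD34 (FITC) and anti-CD38 (PE) and read by flow cytometry. The CD34⁺/CD38⁻ stem-cell subset was expressed as a percentage of viable cells. Results are the mean ±SEM of five independent experiments.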
# HT-29 [12] = experiment: Potency index, ratio of 5-FU LC50 to test compound LC50 for human HT-29 cells for 72 hrs by flow cytometry using Annexin V/7-AAD assay; format: functional; in short: as §5
# [13] = Prodrug activation assessed as carboxypeptidase Y-mediated metabolite A release measured within 10 mins by NMR analysis; format: ADME; settings: saccharomyces cerevisiae; in short: as §3
# SW-620 [14] = experiment: Potency index, ratio of 5-FU LC50 to test compound LC50 for human SW-620 cells incubated for 72 hrs by MTS assay; format: functional
# In short: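 SW620 MTS assay: 72 h exposure to 9 serial 3.16-fold dilutions from 198 μM, MTS 4 h at 37°C, absorbance read, duplicate. LC50 from curve fit; index is 5-FU LC50 divided by test compound LC50.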
# [15] = Prodrug activation assessed as carboxypeptidase Y-mediated metabolism by measuring compound remaining within 10 mins by NMR analysis; format: ADME; settings: saccharomyces cerevisiae; in short: as §3
# KG-1a [16] = experiment: Cytotoxicity against human KG-1a cells assessed as reduction in leukemic stem cells fraction up to 5 uM measured after 48 hrs by FACS assay; format: functional, cell-based; settings: dose microM <=5, time 48.0 hrs
# KG-1a [17] = experiment: Cytotoxicity against human KG-1a cells assessed as viable cells at 0.25 uM for 48 hrs by FITC-PE analysis (reference value: 3.9 to 4%); format: functional; in short: as §6
# KG-1a [18] = experiment: Cytotoxicity against human KG-1a cells assessed as viable cells at 0.5 uM for 48 hrs by FITC-PE analysis (reference value: 3.9%); format: functional; in short: as §6
# [19] = Drug uptake in human KG-1a cell leukemic stem cells fraction assessed as intracellular accumulation at 1 uM treated for 1 hr by mass spectrometry analysis; format: ADME
# In short: (§7)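 KG1a cells (5×10^6, DMEM + 10% FCS) exposed to 1 μM compound for 1 h, harvested, then FACS-sorted into CD34+/CD38− LSC and CD34+/CD38+ bulk fractions. Pellets lysed; intracellular triphosphate quantified by mass spectrometry against a nucleoside standard curve. Five independent experiments in triplicate, mean ± SEM.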
# [20] = Drug uptake in human KG-1a cell bulk tumor fraction assessed as intracellular accumulation at 1 uM treated for 1 hr by mass spectrometry analysis; format: ADME; in short: as §7
# KG-1a [21] = experiment: Cytotoxicity against human KG-1a cells assessed as viable cells at 1 uM for 48 hrs by FITC-PE analysis (reference value: 3.9 to 4%); format: functional; in short: as §6
# KG-1a [22] = experiment: Cytotoxicity against human KG-1a cells assessed as reduction in leukemic stem cells fraction up to 2.5 uM measured after 48 hrs by FACS assay; format: functional, cell-based; settings: dose microM <=2.5, time 48.0 hrs; in short: as §6
smiles,measurement,setting,value
C[C@H](N[P@@](=O)(OC[C@H]1O[C@@H](n2ccc(N)nc2=O)C(F)(F)[C@@H]1O)Oc1ccccc1)C(=O)OCc1ccccc1,LC50,KG-1a [1],0.25 µM
same,CC50,"HT-29 [2]; Homo sapiens, HT-29, 72 h",1 µM
same,CC50,LNCaP,3.4 µM
same,CC50,BXPC-3,1.29 µM
same,CC50,MIA PaCa-2,0.19 µM
same,Activity,KG-1a [3],Active
same,Drug metabolism,[4],Metabolite_Notdetected
same,Drug metabolism,[5],Metabolite_Detected
C[C@H](N[P@](=O)(OC[C@H]1O[C@@H](n2ccc(N)nc2=O)C(F)(F)[C@@H]1O)Oc1ccccc1)C(=O)OCc1ccccc1,LC50,KG-1a [1],0.31 µM
same,CC50,"HT-29 [2]; Homo sapiens, HT-29, 72 h",1.5 µM
same,CC50,LNCaP,2.6 µM
same,CC50,BXPC-3,2.44 µM
same,CC50,MIA PaCa-2,0.03 µM
same,Activity,KG-1a [3],Active
C[C@H](NP(=O)(OC[C@H]1O[C@@H](n2cc(F)c(=O)[nH]c2=O)C[C@@H]1O)Oc1cccc2ccccc12)C(=O)OCc1ccccc1 (stereo in doubt; form 1) [FOSIFLOXURIDINE NAFALBENAMIDE],LC50,KG-1a [1]; 72 h,0.053 µM
same,CC50,"MDA-MB-231; Homo sapiens, MDA-MB-231, 72 h",2.8 µM
same,CC50,"HCT-116; Homo sapiens, HCT-116, 72 h",3.1 µM
same,CC50,"HT-29 [2]; Homo sapiens, HT-29, 72 h",1.7 µM
same,CC50,"SW-620 [6]; Homo sapiens, SW-620, 72 h",1.84 µM
same,half-life,[7],582 min
same,half-life at 1 µM,[8]; cryopreserved hepatocytes,34 min
same,"remaining at 1 h, 1 µM","[9]; cryopreserved hepatocytes, read-out: Stability",30%
same,RatioLC50,KG-1a [10],23
C[C@H](NP(=O)(OC[C@H]1O[C@@H](n2cc(F)c(=O)[nH]c2=O)C[C@@H]1O)Oc1cccc2ccccc12)C(=O)OCc1ccccc1 (stereo in doubt; form 2),Activity,KG-1a [11],Active
C[C@H](NP(=O)(OC[C@H]1O[C@@H](n2cc(F)c(=O)[nH]c2=O)C[C@@H]1O)Oc1cccc2ccccc12)C(=O)OCc1ccccc1 (stereo in doubt; form 2) [FOSIFLOXURIDINE NAFALBENAMIDE],RatioLC50,HT-29 [12],13
same,LC50,KG-1a [1]; 72 h,0.052 µM
same,CC50,MDA-MB-231; 72 h,3.6 µM
same,CC50,HCT-116; 72 h,4.3 µM
same,CC50,HT-29 [2]; 72 h,2.1 µM
same,CC50,SW-620 [6]; 72 h,2.37 µM
same,t1/2,[8],53 min
same,Stability,"[9]; hepatocytes, 1 h, 1 µM",40%
same,Drug metabolism,[13],Metabolite_Detected
C[C@H](NP(=O)(OC[C@H]1O[C@@H](n2cc(F)c(=O)[nH]c2=O)C[C@@H]1O)Oc1cccc2ccccc12)C(=O)OCc1ccccc1 (stereo in doubt; form 3),Activity,KG-1a [11],Active
C[C@H](NP(=O)(OC[C@H]1O[C@@H](n2cc(F)c(=O)[nH]c2=O)C[C@@H]1O)Oc1cccc2ccccc12)C(=O)OCc1ccccc1 (stereo in doubt; form 3) [FOSIFLOXURIDINE NAFALBENAMIDE],LC50,KG-1a [1]; 72 h,0.055 µM
same,CC50,MDA-MB-231; 72 h,2.5 µM
same,CC50,HCT-116; 72 h,2.6 µM
same,CC50,HT-29 [2]; 72 h,1.5 µM
same,CC50,SW-620 [6]; 72 h,1.46 µM
same,RatioLC50,SW-620 [14],4
same,t1/2,[8],47 min
same,Activity,[15],28%
O=c1[nH]cc(F)c(=O)[nH]1 [FLUOROURACIL],LC50,KG-1a [1],1.4 µM
same,CC50,"MDA-MB-231; Homo sapiens, MDA-MB-231, 72 h",12.6 µM
same,CC50,"HCT-116; Homo sapiens, HCT-116, 72 h",3.7 µM
same,CC50,"HT-29 [2]; Homo sapiens, HT-29, 72 h",5.5 µM
same,CC50,"SW-620 [6]; Homo sapiens, SW-620, 72 h",7.98 µM
same,half-life,[7],8 min
same,Activity,KG-1a [16],inactive
C[C@H](NP(=O)(OC[C@H]1O[C@@H](n2ccc(N)nc2=O)C(F)(F)[C@@H]1O)Oc1ccccc1)C(=O)OCc1ccccc1 (some centres undefined) [FOSGEMCITABINE PALABENAMIDE],LC50,KG-1a [1],0.28 µM
same,CC50,"HT-29 [2]; Homo sapiens, HT-29, 72 h",1.3 µM
same,CC50,LNCaP,3.1 µM
same,CC50,BXPC-3,2.29 µM
same,CC50,MIA PaCa-2,0.1 µM
same,half-life,[7],498 min
same,Activity,KG-1a [17],2.7%
same,Activity,KG-1a [18],2.5%
same,Drug uptake,[19],Active
same,Drug uptake,[20],Active
same,Activity,KG-1a [21],1.9%
Nc1ccn([C@@H]2O[C@H](CO)[C@@H](O)C2(F)F)c(=O)n1 [GEMCITABINE],LC50,KG-1a [1],1.8 µM
same,CC50,"HT-29 [2]; Homo sapiens, HT-29, 72 h",0.7 µM
same,CC50,LNCaP,2.8 µM
same,CC50,BXPC-3,0.74 µM
same,CC50,MIA PaCa-2,0.01 µM
same,Activity,KG-1a [17],4.1%
same,Activity,KG-1a [18],3.9%
same,Activity,KG-1a [22],inactive
same,Activity,KG-1a [21],3.8%

# Reference: ChEMBL document CHEMBL5029146, “Single Diastereomers of the Clinical Anticancer ProTide Agents NUC-1031 and NUC-3373 Preferentially Target Cancer Stem Cells In Vitro” (J Med Chem, 2021)
